The text below walks through data of the RNAGym collection of RNA variant scans (doi:10.1038/nmeth.2970).

B1: NELF-E aptamer (parent)
chain: CCCAACGACUGCCGAGCGAGAUUACGCUUGAGCGCCCCACUGAGGAUGCCCACGGGCGAUUGGGGCACGG

The variants in this data set derive from B1. In words: HiTS-RAP. Conditions: with NELF-E (Drosophila). The procedure, abridged: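 Aptamer DNA templates carrying a T7 promoter and ter site were sequenced on an Illumina GAIIx flowcell, then transcribed in situ by T7 RNA polymerase and halted by GST-Tus (30 minutes, 37°C). Clusters were imaged after 30-minute room-temperature equilibration with NELF-E-mOrange at 0.064 to 1000 nM in HEPES binding buffer, and only the first binding curve was used. Intensities were normalised to sequencing intensity and averaged per sequence. Kd came from weighted Hill fits, keeping fits with variance below 1,000,000.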
Regarding CCCAACGACGGCCGAGCGAGAUUACGCUUGAGCGCCCCACUGAGGAGGCCCACGGGCGAUUGGGGCACGG [U10G U47G], the Kd (commonly the equilibrium constant for the complex coming apart) is 6.24 nM.

As for CCCAACGACGGCCGAGCGAGAUUACGCUUGAGCGCCCCACUGAGGAAGCCCACGGGCGAUUGGGGCACGG [U10G U47A], the Kd amounted to 10.8 nM. As to CCCAACGACGGCCGAGCGAGAUUACGCUUGAGCGCCCCACUGAGGAUGCCCACGGGCGAUUGGGCCACGG [U10G G65C], the Kd came out at 17 nM. Regarding CCCAACGACGGCCGAGCGAGAUUACGCUUGAGCGCCCCACUGAGGAUGCCCACGGGCGAUUGGGACACGG [U10G G65A], the Kd worked out at 4.82 nM. For the variant CCCAACGACGGCCGAGCGAGAUUACGCUUGAGCGCCCCACUGAGGAUGCCCACGGGCGAUUGGGUCACGG [U10G G65U], the equilibrium dissociation constant (Kd) came to 6.08 nM.

On to CCCAACGACUACCGAGCGAGAUUACGCUUGGGCGCCCCACUGAGGAUGCCCACGGGCGAUUGGGGCACGG [G11A A31G], for which the dissociation constant Kd was determined as 10.9 nM. Take CCCAACGACGGCCGAGCGAGAUUACGCUUGAGCGCCCCACUGAGGAUGCCCACGGGCUAUUGGGGCACGG [U10G G58U]: the dissociation constant Kd amounted to 8.62 nM. In the case of CCCAACGACGGCCGAGCGAGAUUACGCUUGAGCGCCCCACUGAGGAUGCCCACGGGCGAGUGGGGCACGG [U10G U60G], the dissociation constant (Kd) amounted to 6.36 nM. With CCCAACGACGGCCGAGCGAGAUUACGCUUGAGCGCCCCACUGAGGAUGCCCACGGGCGACUGGGGCACGG [U10G U60C], the Kd stood at 8.47 nM. CCCAACGACGGCCGAGCGAGAUUACGCUUGAGCGCCCCACUGAGGAUGCCCACGGGCGAAUGGGGCACGG [U10G U60A]: the equilibrium dissociation constant (Kd) worked out at 8.76 nM. The figure for CCCAACGACUACCGAGCGAGAUUACGCUUGAGCGCCCCACCGAGGAUGCCCACGGGCGAUUGGGGCACGG [G11A U41C] is 83.6 nM. For the variant CCCAACGACUACCGAGCGAGAUUACGCUUGAGCGCCCCACAGAGGAUGCCCACGGGCGAUUGGGGCACGG [G11A U41A], the Kd was 77 nM. Take CCCAACGACUACCGAGCGAGAUUACGCUUGAGCGCCCCACGGAGGAUGCCCACGGGCGAUUGGGGCACGG [G11A U41G]: the Kd was 6.14 nM.

Take CCCAACGACUACUGAGCGAGAUUACGCUUGAGCGCCCCACUGAGGAUGCCCACGGGCGAUUGGGGCACGG [G11A C13U]: the Kd amounted to 5.33 nM. The figure for CCCAACGACUACGGAGCGAGAUUACGCUUGAGCGCCCCACUGAGGAUGCCCACGGGCGAUUGGGGCACGG [G11A C13G] is 6.15 nM.

Regarding CCCAACGACUCGCGAGCGAGAUUACGCUUGAGCGCCCCACUGAGGAUGCCCACGGGCGAUUGGGGCACGG [G11C C12G], the dissociation constant Kd came to 5.71 nM. As for CCCAACGACUACCGAGGGAGAUUACGCUUGAGCGCCCCACUGAGGAUGCCCACGGGCGAUUGGGGCACGG [G11A C17G], the Kd was 6.96 nM. The figure for CCCAACGACGGCCGAGCGAGAUUACGCUUGAGCGCCCCACUGAGGAUACCCACGGGCGAUUGGGGCACGG [U10G G48A] is 8.83 nM; for CCCAACGACGGCCGAGCGAGAUUACGCUUGAGCGCCCCACUGAGGAUUCCCACGGGCGAUUGGGGCACGG [U10G G48U] it is 6.92 nM. As for CCCAACGACGGCCGAGCGAGAUUACGCUUGAGCGCCCCACUGAGUAUGCCCACGGGCGAUUGGGGCACGG [U10G G45U], the figure is 7.35 nM. Regarding CCCAACGACGGCCGAGCGAGAUUACGCUUGAGCGCCCCACGGAGGAUGCCCACGGGCGAUUGGGGCACGG [U10G U41G], the Kd worked out at 5.17 nM. In the case of CCCAACGACGGCCGAGCGAGAUUACGCUUGAGCGCCCCACCGAGGAUGCCCACGGGCGAUUGGGGCACGG [U10G U41C], the Kd came to 76.2 nM. CCCAACGACGGCCGAGCGAGAUUACGCUUGAGCGCCCCACAGAGGAUGCCCACGGGCGAUUGGGGCACGG [U10G U41A]: the Kd amounted to 82.6 nM. As for CCCAACGACUACCGAGCGAGAUUACGCUGGAGCGCCCCACUGAGGAUGCCCACGGGCGAUUGGGGCACGG [G11A U29G], the figure is 6.58 nM. As for CCCAACGACGGCCGAGCGAGAUUACGCUUGAGCGCCCCACUGAGGAUGCCCACGGGCGAUGGGGGCACGG [U10G U61G], the figure is 8.63 nM; as for CCCAACGACGGCCGAGCGAGAUUACGCUUGAGCGCCCCACUGAGGAUGCCCACGGGCGAUAGGGGCACGG [U10G U61A], 29.9 nM. As for CCCAACGACUACCUAGCGAGAUUACGCUUGAGCGCCCCACUGAGGAUGCCCACGGGCGAUUGGGGCACGG [G11A G14U], the Kd worked out at 6.48 nM. The figure for CCCAACGACUACCAAGCGAGAUUACGCUUGAGCGCCCCACUGAGGAUGCCCACGGGCGAUUGGGGCACGG [G11A G14A] is 6.34 nM. In the case of CCCAACGACGGCCGAGCGAGAUUACGCUUGAGCGCCCCACUGAGGAUGCCCACGGGCGAUUCGGGCACGG [U10G G62C], the Kd was 67.3 nM. In the case of CCCAACGACGGCCGAGCGAGAUUACGCUUGAGCGCCCCACUGAGGAUGCCCACGGGCGAUUAGGGCACGG [U10G G62A], the Kd worked out at 16.9 nM. As for CCCAACGACGGCCGAGCGAGAUUACGCUUGAGCGCCCCACUGAGGAUGCCCACGGGCGAUUUGGGCACGG [U10G G62U], the figure is 6.99 nM; as for CCCAACGACUACCGAUCGAGAUUACGCUUGAGCGCCCCACUGAGGAUGCCCACGGGCGAUUGGGGCACGG [G11A G16U], 6.64 nM. The figure for CCCAACGACGGCCGAGCGAGAUUACGCUUGAGCGCCCCACUGAGGAUGCCCACUGGCGAUUGGGGCACGG [U10G G54U] is 6.86 nM; for CCCAACGACGGCCGAGCGAGAUUACGCUUGAGCGCCCCACUGAGGAUGCCCACAGGCGAUUGGGGCACGG [U10G G54A] it is 12 nM. Turning to CCCAACGACUUCCGAGCGAGAUUACGCUUGAGCGCCCCACUGAGGAUGCCCACGGGCGAUUGGGGCACGG [G11U], the dissociation constant Kd worked out at 5.7 nM. As for CCCAACGACUACCGAGCGAGAUUACGCUUGAGCGCCCCACUGAGGAUGCCCACGGGCGAUUGGGGCACGG [G11A], the Kd was 5.29 nM. Regarding CCCAACGACUCCCGAGCGAGAUUACGCUUGAGCGCCCCACUGAGGAUGCCCACGGGCGAUUGGGGCACGG [G11C], the Kd was determined as 6.3 nM. Turning to CCCAACGACUACCGAGCGAGAGUACGCUUGAGCGCCCCACUGAGGAUGCCCACGGGCGAUUGGGGCACGG [G11A U22G], the dissociation constant Kd came out at 6.03 nM. On to CCCAACGACUAGCGAGCGAGAUUACGCUUGAGCGCCCCACUGAGGAUGCCCACGGGCGAUUGGGGCACGG [G11A C12G], for which the Kd stood at 7.18 nM.
